Assay outcomes from PubChem BioAssay.
MrgX1 allo act: human MrgX1 positive allosteric modulation, primary screen; Q96LB2; MrgX1-HEK293, Fluo-4 calcium flux, FDSS; stronger effect = higher value; B-score at 10 µM; 310,000 tested, 0.63% active; AID 588675;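 active = plate-corrected calcium response at least 3 library SD above typical, normal starting fluorescence, not activating the receptor alone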;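 note: compound read alongside a low EC10 to EC30 dose of BAM8-22 agonist; peak minus trough fluorescence over baseline measured at the second addition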
Target sequence (Q96LB2 whole entry, looked up): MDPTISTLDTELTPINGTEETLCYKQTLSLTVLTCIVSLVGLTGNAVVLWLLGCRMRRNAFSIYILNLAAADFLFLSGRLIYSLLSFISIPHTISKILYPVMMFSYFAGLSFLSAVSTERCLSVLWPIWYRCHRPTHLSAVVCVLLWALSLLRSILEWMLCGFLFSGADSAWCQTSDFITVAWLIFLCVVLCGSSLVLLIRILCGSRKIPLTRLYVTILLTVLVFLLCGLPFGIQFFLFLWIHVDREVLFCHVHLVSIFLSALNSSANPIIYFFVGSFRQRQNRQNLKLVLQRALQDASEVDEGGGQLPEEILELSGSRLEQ
RGS4 block: inhibitors of human RGS4 | P49798 | HEK293 M3R/RGS4 inducible, Fluo-4 calcium flux; stronger effect = higher value; triggered by carbachol at its EC20 | B-score at 10 µM | 310,000 tested, 0.45% active | AID 463165;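 active = B-score, a plate-corrected calcium signal, over three deviations above library mean, with baseline fluorescence within five deviations of library mean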;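 note: RGS4 expression induced by doxycycline in cells with stable M3 receptor; B-score is computed from the integrated fluorescence ratio over baseline after carbachol; higher B-score means a larger calcium signal and so more RGS4 inhibition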
Target sequence (P49798 whole entry, looked up): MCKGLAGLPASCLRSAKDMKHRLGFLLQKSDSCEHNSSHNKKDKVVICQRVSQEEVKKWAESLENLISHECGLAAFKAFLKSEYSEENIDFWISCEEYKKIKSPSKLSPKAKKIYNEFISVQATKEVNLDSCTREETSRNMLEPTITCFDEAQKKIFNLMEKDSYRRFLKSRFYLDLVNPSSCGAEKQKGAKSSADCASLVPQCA
MrgX1 agonist: agonists of human MrgX1 receptor; Q96LB2; MrgX1-HEK293 cells, Fluo-4 calcium fluorescence, agonist mode; stronger effect = higher value; B-score at 10 µM; 310,000 tested, 0.44% active;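 active = calcium response B-score plate-corrected fluorescence ratio at least 3 library SD, with starting fluorescence B-score inside 5 SD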
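Assay system: MrgX1-expressing HEK293 cells / Amount: fifteen thousand cells per well / Doses: test compound in the initial addition of three / Timing: cells plated overnight, dye loaded 0.5 h 37 °C, 0.5 h room temperature / Technique: kinetic calcium dye fluorescence, Fluo-4 NW / Control set: positive and negative controls per plate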
RGS4 act: RGS4 potentiation or activation; HEK293 M3R/inducible RGS4, carbachol calcium flux Fluo4; stronger effect = lower value; B-score at 10 µM; 310,000 tested, 0.92% active; AID 463111;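 active = B-score of the integrated calcium signal more than 4 SD below the library mean, with starting fluorescence not abnormally high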;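 note: negative B-score means reduced calcium response which marks RGS4 activation or potentiation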
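Assay system: HEK293 FlpIn-TREx cells, stable M3R, doxycycline-inducible RGS4 / Probe or stimulus: carbachol, ECmax concentration / Times: overnight RGS4 induction, 30 min dye load 37 °C, 20 min compound RT / Signal: kinetic calcium fluorescence imaging with Fluo4-AM dye, 2 µM / Measure: Agonist-evoked peak-minus-minimum fluorescence over baseline, integrated ratio, B score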
MrgX1 antag: blocks BAM8-22 activation of human MrgX1 receptor; Q96LB2; MRGX1-HEK293 calcium flux, Fluo-4, BAM8-22 antagonism; stronger effect = lower value; B-score at 10 µM; AID 588676; 310,000 tested, 1.3% active;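 active = calcium-response B-score plate-corrected more than 3 library SD below zero, starting fluorescence within 5 deviations, no agonist response on first addition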;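 note: peak minus trough fluorescence over baseline after final BAM8-22 challenge near maximal dose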
MrgX1 antag conf: human MrgX1 receptor antagonism, re-confirmation screen; shares compounds with MrgX1 antag; MrgX1-HEK293, BAM8-22 calcium flux, Fluo-4; stronger effect = lower value; remaining BAM8-22 calcium response % of control (stronger effect = lower value), % at 10 µM; 2,300 tested, 19% active; AID 602420;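 active = remaining agonist calcium response no higher than 100% minus 3 SD of agonist-only control wells, with starting fluorescence near control levels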;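 note: agonist BAM8-22 given at a near maximal EC90 to ECmax level; peak minus minimum fluorescence divided by baseline after agonist addition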
HEK293 Ca flux: MrgX1 antagonist counter-screen hit in parental HEK293 cells; shares compounds with MrgX1 antag; Fluo-4 calcium fluorescence, FDSS; fluorescence ratio F(max-min)/F0 at 10 µM; 4,000 tested, 2% active; AID 624111;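 active = duplicate-averaged calcium fluorescence ratio at least three times the standard deviation of buffer wells, a nonspecific response in parental cells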
HEK293 Ca counter: counter-screen for MrgX1 allosteric activators: effect in parental HEK293 cells; shares compounds with MrgX1 antag; parental HEK293 calcium flux, Fluo-4 fluorescence ratio; stronger effect = higher value; fluorescence ratio F(max-min)/F0 at 10 µM; 4,000 tested, 0.4% active; AID 624114;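 active = calcium fluorescence ratio, averaged over duplicates, at least 3 SD of the buffer-well ratio, meaning a nonspecific response in receptor-free cells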;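 note: untransfected parental HEK293 lacking MrgX1 used as counterscreen for MrgX1 allosteric activators; fluorescence change taken during the second addition on a kinetic imager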
HEK293 Ca cntr2: MrgX1 activator counter-screen hit in parental HEK293 cells; shares compounds with MrgX1 antag; Fluo-4 calcium fluorescence (FDSS); stronger effect = higher value; fluorescence ratio F(max-min)/F0 at 10 µM; 4,000 tested, 8.7% active;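 active = calcium fluorescence ratio at least three times the spread of buffer wells, meaning a non-specific response in parental cells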
Starred values were filed as active, the others as inactive; i = inactive; x = no result shown; ! = a repeat was not active. Hits are enriched below; roughly 3.5% of the tested compounds scored in any of these assays.

SMILES	MrgX1 allo act	RGS4 block	MrgX1 agonist	RGS4 act	MrgX1 antag	MrgX1 antag conf	HEK293 Ca flux	HEK293 Ca counter	HEK293 Ca cntr2
CN1CCN(C2=C(Cl)C(=O)N(c3ccc(Cl)cc3)C2=O)CC1	i	i	i	i	i	x	x	x	x
COc1ccccc1/C=N/NC(=O)c1ccc(=O)n(C)c1	i	i	i	i	i	x	x	x	x
COc1ccc(NC(=S)N2CCC(NC(=O)c3cccc(C)c3)CC2)cc1	i	i	i	i	i	x	x	x	x
CC(C)(C)c1csc(NC(=O)c2ccncc2)n1	i	i	i	i	-7*	i	i	i	i
Cc1ccc(C(=O)NCc2ccco2)cc1S(=O)(=O)N1CCCCC1	i	i	i	i	-6.7*	i	i	i	i
Cc1ccccc1Cc1c(C)nc2c(C(=O)NCc3ccc4c(c3)OCO4)cnn2c1C	i	i	i	i	-4.8*	i	i	i	i
NC(=O)c1cc2c3ccccc3ccn2c1-c1ccccc1	i	i	i	i	-5.7*	i	i	i	i
Cn1c(=O)c2c(nc(CN3CCOCC3)n2CCc2ccccc2)n(C)c1=O	i	i	i	i	-4.9*	i	i	i	i
Cc1cccc(N(C)S(=O)(=O)c2cccc3nsnc23)c1	i	i	i	i	-5*	i	i	i	i
CCN1CCCC1CNCc1cccc(OC)c1OCc1ccccc1 (stereo not drawn)	i	i	i	i	i	x	x	x	x
CC1=CC(C)(C)N(C(=O)CCl)c2cc(C)ccc21	i	i	i	i	i	x	x	x	x
Cc1ccc(C(=O)O/N=C(\N)c2ccc(C(F)(F)F)cn2)cc1	i	i	i	i	i	x	x	x	x
COc1cc(NC(=O)C2CSC3(C)CCC(=O)N23)c(OC)cc1Cl (stereo not drawn)	i	i	i	i	-7.8*	83%*	i	i	i
Cc1cc(C)cc(NC(=S)Nc2ccc(Cl)c(Cl)c2)c1	i	i	i	i	i	x	x	x	x
CCOC(=O)c1ccc(NC(=O)CN2CCN(C(=O)C3CCCO3)CC2)cc1 (stereo not drawn)	i	i	i	i	-6.3*	i	i	i	i
Cc1ccccc1OCC(O)Cn1c(=N)n(CCN2CCOCC2)c2ccccc21 (stereo not drawn)	i	i	i	i	-8.5*!	i	i	i	i
CC(=O)OCCCNc1cc(Sc2ccc(C)cc2)c2nonc2c1[N+](=O)[O-]	i	i	i	i	i	x	x	x	x
O=C1OCCC1Sc1nc2ccccc2c(=O)n1Cc1ccccc1 (stereo not drawn)	i	i	i	i	-6.1*	i	i	i	i
CCOC(=O)C1C(=O)NC(N2CCN(Cc3ccccc3)CC2)=NC1c1ccccc1 (stereo not drawn)	i	i	i	i	i	x	x	x	x
Cc1n[nH]c(=O)c2c(NC(=O)CSc3nnc(-c4ccncc4)n3C)oc(C)c12	i	i	i	i	-7.1*	i	i	i	i
O=C(Nc1ccc(Cl)cc1)NC1CCCC1Cc1ccco1 (stereo not drawn)	i	i	i	i	i	x	x	x	x
CC(=O)Nc1ccc(NC(=O)c2ccccc2C)cc1	i	i	i	i	i	x	x	x	x
O=C(CCC(=O)OCC(=O)c1ccc(-c2ccccc2)cc1)Nc1cccc2cccnc12	i	i	i	i	i	x	x	x	x
